Measurements taken from ChEMBL document CHEMBL5058577, “EUbOPEN Chemogenomics Library 2 (Multiplex)” (2022).

Tested on: HEK-293T
Assay: Multiplex assay against HEK293T
Format: toxicity, cell-based
Settings: human
Summary of the method: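 Values for tubulin, mitochondrial-mass and membrane-permeability phenotypes are per cents of cells with healthy nuclei. These cells were identified by CellPathfinder machine-learning gating of live cells that had been stained at seeding with Hoechst33342, BioTracker Green Microtubule Cytoskeleton Dye, MitoTracker Red and Annexin V Alexa Fluor 680 and imaged on a CQ1 microscope at 37°C and 5% CO2 after compound addition. The gating first set Hoechst high-intensity objects apart from normal cells, then split normal cells into healthy, pyknosed or fragmented nuclei, and pyknosed cells into mitotic or apoptotic.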

[1] = 12 h, 1 µM, compound concentration 1 uM, replicate 1
[2] = 12 h, 1 µM, compound concentration 1 uM, replicate 2
[3] = 12 h, 10 µM, compound concentration 10 uM, replicate 1
[4] = 12 h, 10 µM, compound concentration 10 uM, replicate 2
[5] = 24 h, 1 µM, compound concentration 1 uM, replicate 1
[6] = 24 h, 1 µM, compound concentration 1 uM, replicate 2
[7] = 24 h, 10 µM, compound concentration 10 uM, replicate 1
[8] = 24 h, 10 µM, compound concentration 10 uM, replicate 2
[9] = 48 h, 1 µM, compound concentration 1 uM, replicate 1
[10] = 48 h, 1 µM, compound concentration 1 uM, replicate 2
[11] = 48 h, 10 µM, compound concentration 10 uM, replicate 1
[12] = 48 h, 10 µM, compound concentration 10 uM, replicate 2

COc1cc2nc(N3CCN(C(=O)c4ccco4)CC3)nc(N)c2cc1OC.Cl [PRAZOSIN HYDROCHLORIDE]
Population Apoptotic (%) [1]: 32% | Population Fragmented Nuclei (%) [1]: 10% | Population Healthy Nuclei (%) [1]: 77% | Population Hoechst High Intensity Objects (%) [1]: 6% | Population Membrane Permeable-Phenotype (%) [1]: 0% | Population Mitochondria Different-Phenotype (%) [1]: 35% | Population Mitotic Cells (%) [1]: 67% | Population Normal (%) [1]: 93% | Population Pyknosed Nuclei (%) [1]: 11% | Population Tubulin-Different-Phenotype (%) [1]: 23% | Total Cell Count [1]: 448 | Population Apoptotic (%) [2]: 56% | Population Fragmented Nuclei (%) [2]: 6% | Population Mitochondria Different-Phenotype (%) [2]: 66% | Population Mitotic Cells (%) [2]: 43% | Population Pyknosed Nuclei (%) [2]: 16% | Population Tubulin-Different-Phenotype (%) [2]: 22% | Total Cell Count [2]: 290 | Population Apoptotic (%) [3]: 38% | Population Fragmented Nuclei (%) [3]: 9% | Population Healthy Nuclei (%) [3]: 75% | Population Hoechst High Intensity Objects (%) [3]: 10% | Population Membrane Permeable-Phenotype (%) [3]: 0% | Population Mitochondria Different-Phenotype (%) [3]: 62% | Population Mitotic Cells (%) [3]: 61% | Population Normal (%) [3]: 89% | Population Pyknosed Nuclei (%) [3]: 14% | Population Tubulin-Different-Phenotype (%) [3]: 45% | Total Cell Count [3]: 348 | Population Apoptotic (%) [4]: 55% | Population Fragmented Nuclei (%) [4]: 5% | Population Healthy Nuclei (%) [4]: 77% | Population Hoechst High Intensity Objects (%) [4]: 9% | Population Mitochondria Different-Phenotype (%) [4]: 61% | Population Mitotic Cells (%) [4]: 44% | Population Normal (%) [4]: 90% | Population Pyknosed Nuclei (%) [4]: 16% | Population Tubulin-Different-Phenotype (%) [4]: 25% | Total Cell Count [4]: 404 | Population Apoptotic (%) [5]: 38% | Population Fragmented Nuclei (%) [5]: 9% | Population Healthy Nuclei (%) [5]: 82% | Population Hoechst High Intensity Objects (%) [5]: 3% | Population Membrane Permeable-Phenotype (%) [5]: 0% | Population Mitochondria Different-Phenotype (%) [5]: 25% | Population Mitotic Cells (%) [5]: 61% | Population Normal (%) [5]: 96% | Population Pyknosed Nuclei (%) [5]: 7% | Population Tubulin-Different-Phenotype (%) [5]: 10% | Total Cell Count [5]: 660 | Population Apoptotic (%) [6]: 51% | Population Healthy Nuclei (%) [6]: 80% | Population Hoechst High Intensity Objects (%) [6]: 5% | Population Mitochondria Different-Phenotype (%) [6]: 45% | Population Mitotic Cells (%) [6]: 48% | Population Normal (%) [6]: 94% | Population Pyknosed Nuclei (%) [6]: 10% | Population Tubulin-Different-Phenotype (%) [6]: 16% | Total Cell Count [6]: 364 | Population Apoptotic (%) [7]: 50% | Population Fragmented Nuclei (%) [7]: 12% | Population Healthy Nuclei (%) [7]: 77% | Population Hoechst High Intensity Objects (%) [7]: 5% | Population Membrane Permeable-Phenotype (%) [7]: 0% | Population Mitochondria Different-Phenotype (%) [7]: 40% | Population Mitotic Cells (%) [7]: 50% | Population Normal (%) [7]: 94% | Population Pyknosed Nuclei (%) [7]: 9% | Population Tubulin-Different-Phenotype (%) [7]: 32% | Total Cell Count [7]: 463 | Population Apoptotic (%) [8]: 54% | Population Fragmented Nuclei (%) [8]: 11% | Population Healthy Nuclei (%) [8]: 78% | Population Membrane Permeable-Phenotype (%) [8]: 1% | Population Mitochondria Different-Phenotype (%) [8]: 42% | Population Mitotic Cells (%) [8]: 45% | Population Pyknosed Nuclei (%) [8]: 10% | Population Tubulin-Different-Phenotype (%) [8]: 20% | Total Cell Count [8]: 534 | Population Apoptotic (%) [9]: 36% | Population Fragmented Nuclei (%) [9]: 17% | Population Healthy Nuclei (%) [9]: 76% | Population Hoechst High Intensity Objects (%) [9]: 1% | Population Membrane Permeable-Phenotype (%) [9]: 1% | Population Mitochondria Different-Phenotype (%) [9]: 16% | Population Mitotic Cells (%) [9]: 63% | Population Normal (%) [9]: 98% | Population Pyknosed Nuclei (%) [9]: 5% | Population Tubulin-Different-Phenotype (%) [9]: 8% | Total Cell Count [9]: 1114 | Population Apoptotic (%) [10]: 38% | Population Fragmented Nuclei (%) [10]: 16% | Population Hoechst High Intensity Objects (%) [10]: 2% | Population Membrane Permeable-Phenotype (%) [10]: 0% | Population Mitochondria Different-Phenotype (%) [10]: 23% | Population Mitotic Cells (%) [10]: 61% | Population Normal (%) [10]: 97% | Population Pyknosed Nuclei (%) [10]: 6% | Population Tubulin-Different-Phenotype (%) [10]: 9% | Total Cell Count [10]: 636 | Population Apoptotic (%) [11]: 33% | Population Fragmented Nuclei (%) [11]: 17% | Population Healthy Nuclei (%) [11]: 75% | Population Hoechst High Intensity Objects (%) [11]: 4% | Population Membrane Permeable-Phenotype (%) [11]: 2% | Population Mitochondria Different-Phenotype (%) [11]: 32% | Population Mitotic Cells (%) [11]: 66% | Population Normal (%) [11]: 95% | Population Pyknosed Nuclei (%) [11]: 7% | Population Tubulin-Different-Phenotype (%) [11]: 17% | Total Cell Count [11]: 693 | Population Apoptotic (%) [12]: 23% | Population Fragmented Nuclei (%) [12]: 14% | Population Healthy Nuclei (%) [12]: 78% | Population Membrane Permeable-Phenotype (%) [12]: 1% | Population Mitochondria Different-Phenotype (%) [12]: 21% | Population Mitotic Cells (%) [12]: 76% | Population Tubulin-Different-Phenotype (%) [12]: 11% | Total Cell Count [12]: 778
